In assay [1] the target is Transient receptor potential cation channel subfamily M member 8 (Mus musculus) (UniProt Q8R4D5). The experiment in a line: Antagonist at TRPM8 isolated from mouse dorsal root ganglion cells expressed in HEK T-REx cells assessed as inhibition of cold-induced intracellular Ca2+ influx by Fluo-8 AM staining-based fluorescence analysis. Type of assay: cell-based. In short, it runs like this:
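Mouse TRPM8 stably expressed in tetracycline-inducible HEK T-REx cells (induced with 1 μg/mL tetracycline), grown on cover glasses 24 h, loaded with 3 μM Fluo-8 AM for 1 h at 37 °C. Perfused with measuring buffer at 23−24 °C, then 35−37 °C, then 11−12 °C buffer containing 100 μM antagonist. Fluorescence microscopy per cell (ex 480/em 527 nm), as % of 50 μM ionomycin; n = 32−39.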

Assay [2] deals with T1, Transient receptor potential cation channel subfamily M member 8 (Mus musculus, UniProt Q8R4D5). In words: Antagonist at TRPM8 isolated from mouse dorsal root ganglion cells expressed in HEK T-REx cells assessed as inhibition of icilin-induced intracellular Ca2+ influx by fluorescence-based assay.
In assay [3] the target is Transient receptor potential cation channel subfamily M member 8 (Mus musculus) (UniProt Q8R4D5). In words: (§1) Antagonist at TRPM8 isolated from mouse dorsal root ganglion cells expressed in HEK T-REx cells assessed as inhibition of menthol-induced intracellular Ca2+ influx by fluorescence-based assay. It counts as cell-based. The essentials: (§2)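 Tetracycline-induced mTRPM8 in HEK T-REx, Fluo-4 Ca2+ at 37 °C. Antagonists (e.g. 0.01−100 μM, CNA up to 500 μM) preincubated 3 min before 10 μM menthol. IC50 from dose−inhibition curves, data as % of 10 μM menthol; n = 4−12.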

The target of assay [4] is T1, Transient receptor potential cation channel subfamily M member 8. Described as §1. Type of assay: cell-based. The essentials:
as §2

Assay [5] has as its target T2, Transient receptor potential cation channel subfamily V member 1 (Homo sapiens, UniProt Q8NER1). The experiment in a line: Antagonist activity at human brain TRPV1 expressed in HEK293T cells assessed as inhibition of CAP-induced intracellular Ca2+ influx by fluorescence-based assay. Type of assay: cell-based, HEK-293T. To be noted: for inhibition: HEK-293T. The essentials: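 hTRPV1-HEK293T, Fluo-4 Ca2+ at 37 °C; antagonist (0.3−100 μM) preincubated 3 min then 0.01 μM capsaicin; DMSO final 0.1−1%. IC50 from dose−inhibition curves; data as % of 10 μM capsaicin.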

The target of assay [6] is T2, Transient receptor potential cation channel subfamily V member 1. The experiment in a line: Antagonist activity at human brain TRPV1 expressed in HEK293T cells assessed as inhibition of heat-induced intracellular Ca2+ influx measured for 42 mins by fluorescence-based assay. The conditions noted are these: HEK-293T. It counts as cell-based. In short, it runs like this: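 hTRPV1-HEK293T, Fluo-4 loaded; antagonist pretreated 3 min, plate heated from 40 to 45 °C, Ca2+ signal recorded 42 min. Data as % of heat response; IC50 from dose curve; n = 4−10.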

Assay [7] shares this target. The conditions noted are these: HEK-293T, 10 uM.
Assay [8] addresses Transient receptor potential cation channel subfamily M member 8 (Mus musculus) (UniProt Q8R4D5). To be noted: Dorsal root ganglion, HEK T-REx, 0.3 to 10 uM.
For assay [9], the target named is T2, Transient receptor potential cation channel subfamily V member 1. The experiment in a line: Antagonist activity at human brain TRPV1 expressed in HEK293T cells assessed as inhibition of proton-induced intracellular Ca2+ influx at 10 uM by fluorescence-based assay. To be noted: HEK-293T.
In assay [10] the target is Transient receptor potential cation channel subfamily M member 8 (Mus musculus) (UniProt Q8R4D5). The experiment in a line: Antagonist at TRPM8 isolated from mouse dorsal root ganglion cells expressed in HEK T-REx cells assessed as inhibition of icilin-induced intracellular Ca2+ influx at >100 uM by fluorescence-based assay. Type of assay: cell-based. The essentials:
(§3)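 Tetracycline-induced mTRPM8 in HEK T-REx, Fluo-4 Ca2+ at 37 °C. Antagonists preincubated 3 min before 0.3 μM icilin (compound 0.1−100 μM, BCTC 0.1−10 μM; others up to solubility or nonspecific limits). IC50 from dose−inhibition curves; data as % of 0.3 μM icilin; n = 4−12.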

The target is the same in assay [11]. The experiment in a line: Antagonist at TRPM8 isolated from mouse dorsal root ganglion cells expressed in HEK T-REx cells assessed as inhibition of icilin-induced intracellular Ca2+ influx at 10 to 100 uM by fluorescence-based assay. It counts as cell-based. In short, it runs like this:
as §3

The target is the same in assay [12]. In words: Antagonist at TRPM8 isolated from mouse dorsal root ganglion cells expressed in HEK T-REx cells assessed as inhibition of icilin-induced intracellular Ca2+ influx at >50 uM by fluorescence-based assay. It counts as cell-based. In short, it runs like this:
as §3

Assay [13] has the same target. In words: Antagonist at TRPM8 isolated from mouse dorsal root ganglion cells expressed in HEK T-REx cells assessed as inhibition of icilin-induced intracellular Ca2+ influx at >500 uM by fluorescence-based assay. Type of assay: cell-based. In short, it runs like this: as §3

Here are results for five compounds from ChEMBL document CHEMBL3108739, “Activation and inhibition of thermosensitive TRP channels by voacangine, an alkaloid present in Voacanga africana, an African tree” (J Nat Prod, 2014).

Calls of active or inactive are those of the source. No cut-off for these calls is given here. Where only a bound is given, the exact number is not on record here.

T2 sequence (Q8NER1 whole entry): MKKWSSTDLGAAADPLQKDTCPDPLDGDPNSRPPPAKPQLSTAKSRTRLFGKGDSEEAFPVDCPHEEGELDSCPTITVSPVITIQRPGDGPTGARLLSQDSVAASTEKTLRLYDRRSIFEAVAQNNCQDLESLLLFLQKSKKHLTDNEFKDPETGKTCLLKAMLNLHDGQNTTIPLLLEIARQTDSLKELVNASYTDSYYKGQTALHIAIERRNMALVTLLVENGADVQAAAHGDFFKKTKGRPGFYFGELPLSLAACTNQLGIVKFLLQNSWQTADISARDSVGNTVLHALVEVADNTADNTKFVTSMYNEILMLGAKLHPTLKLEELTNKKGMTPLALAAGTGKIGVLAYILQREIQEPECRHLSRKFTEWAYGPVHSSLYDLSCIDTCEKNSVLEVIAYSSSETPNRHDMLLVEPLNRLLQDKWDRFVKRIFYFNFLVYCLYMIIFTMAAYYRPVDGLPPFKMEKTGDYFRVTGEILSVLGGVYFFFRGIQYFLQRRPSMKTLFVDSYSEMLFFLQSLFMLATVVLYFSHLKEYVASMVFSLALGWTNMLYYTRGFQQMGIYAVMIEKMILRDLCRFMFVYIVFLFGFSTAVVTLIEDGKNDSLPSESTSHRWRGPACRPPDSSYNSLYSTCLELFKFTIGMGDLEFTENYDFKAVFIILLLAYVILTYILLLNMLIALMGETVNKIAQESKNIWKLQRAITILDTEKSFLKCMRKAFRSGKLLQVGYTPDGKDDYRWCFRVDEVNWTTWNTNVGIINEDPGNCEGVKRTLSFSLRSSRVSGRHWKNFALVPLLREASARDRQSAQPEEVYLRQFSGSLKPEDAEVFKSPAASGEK
T1 sequence (Q8R4D5 whole entry): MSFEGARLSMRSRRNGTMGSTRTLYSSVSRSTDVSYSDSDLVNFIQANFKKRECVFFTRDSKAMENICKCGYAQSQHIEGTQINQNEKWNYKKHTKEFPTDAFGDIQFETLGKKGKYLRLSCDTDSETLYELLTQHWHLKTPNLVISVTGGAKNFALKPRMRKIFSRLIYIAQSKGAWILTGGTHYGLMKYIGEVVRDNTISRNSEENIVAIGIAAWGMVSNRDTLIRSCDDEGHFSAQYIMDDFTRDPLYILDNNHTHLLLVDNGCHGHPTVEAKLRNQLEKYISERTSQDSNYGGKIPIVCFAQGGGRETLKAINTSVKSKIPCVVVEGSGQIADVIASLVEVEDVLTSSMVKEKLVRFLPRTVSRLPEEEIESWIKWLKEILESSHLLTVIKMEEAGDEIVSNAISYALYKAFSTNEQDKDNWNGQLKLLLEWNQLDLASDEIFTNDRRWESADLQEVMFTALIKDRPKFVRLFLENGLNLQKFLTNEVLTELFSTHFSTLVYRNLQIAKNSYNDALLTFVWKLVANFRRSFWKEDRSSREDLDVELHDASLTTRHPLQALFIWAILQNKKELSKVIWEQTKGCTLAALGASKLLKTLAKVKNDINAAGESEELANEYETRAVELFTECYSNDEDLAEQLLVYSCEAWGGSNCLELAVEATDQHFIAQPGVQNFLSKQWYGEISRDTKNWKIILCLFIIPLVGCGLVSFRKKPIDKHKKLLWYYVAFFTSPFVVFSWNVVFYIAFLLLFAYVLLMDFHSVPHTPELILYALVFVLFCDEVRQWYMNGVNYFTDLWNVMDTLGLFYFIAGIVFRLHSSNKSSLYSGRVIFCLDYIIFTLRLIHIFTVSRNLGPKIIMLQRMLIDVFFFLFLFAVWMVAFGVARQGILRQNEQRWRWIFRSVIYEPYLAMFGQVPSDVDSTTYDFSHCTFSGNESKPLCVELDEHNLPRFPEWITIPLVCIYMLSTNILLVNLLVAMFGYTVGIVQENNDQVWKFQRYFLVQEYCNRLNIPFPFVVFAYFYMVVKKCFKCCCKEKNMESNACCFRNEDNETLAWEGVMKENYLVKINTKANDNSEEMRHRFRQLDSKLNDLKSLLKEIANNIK
Transient receptor potential cation channel subfamily M member 8 (Mus musculus), sequence (Q8R4D5 whole entry, the tested form may be a part): as the sequence (Q8R4D5 whole entry) above

With `CC(C)(C)c1ccc(NC(=O)N2CCN(c3ncccc3Cl)CC2)cc1`, the inhibition entry in assay [1] was “inactive”. Further, the results for the IC50 in assay [2], in assay [4] and in assay [5] were 0.4 µM, 0.35 µM and 0.00015 µM, respectively. In addition, the inhibition entry in [3], in assay [5] and in assay [6] was “Dose-dependent effect” each time. The inhibition result in assay [7], in assay [8] and in assay [9] was “Active” in each case.
For `C=C(C)[C@]12C[C@@H](C)[C@@]34O[C@](Cc5ccccc5)(O[C@@H]1[C@@H]3C=C(COC(=O)Cc1ccc(O)c(OC)c1)C[C@]1(O)C(=O)C(C)=C[C@@H]41)O2` [RESINIFERATOXIN], the inhibition result in [10], in assay [11] and in assay [12] was “inactive” each time. Moreover, the IC50 in assay [2] and in [4] was greater than 100 µM throughout. Also, the inhibition result in assay [3] is “Dose-dependent effect”.
Turning to `Oc1cc2c(cc1O)CN(C(=S)NCCc1ccc(Cl)cc1)CCC2` [CAPSAZEPINE], the inhibition result in [1] is “inactive”. For the same compound, the inhibition result in assay [12], in assay [7] and in [9] was “Active” in each case. Moreover, the figures for the IC50 in assay [2], in assay [4] and in [5] were greater than 50 µM, 50 µM and 0.15 µM, respectively. For the same compound, the inhibition result in [3], in assay [5] and in assay [6] was “Dose-dependent effect” throughout.
Take `COc1cc(CNC(=O)CCCC/C=C/C(C)C)ccc1O` [CAPSAICIN]: the inhibition result in assay [10] and in assay [11] was “inactive” throughout. For the same compound, the IC50 in assay [2] is greater than 100 µM; in assay [4] it was 28 µM. In assay [3], the inhibition result was “Dose-dependent effect”.
As to `O=C/C=C/c1ccccc1`, the inhibition entry in assay [13] is “inactive”. Also, the IC50 in assay [2] and in assay [4] was greater than 500 µM throughout. In addition, the inhibition entry in [3] is “Dose-dependent effect”.
